Measured values taken from paper PMC9661475 (Journal of Medicinal Chemistry, 2022).

Key:
EV-D68 VP1 expression [1] = test: Immunofluorescence assay of viral VP1 in RD cells; format: cell-based, Enterovirus D68; details: EV-D68-infected RD cells, MOI 1, 12 h
Method in brief: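 RD cells were infected with EV-D68 at MOI 1 in the presence of test compound for 12 h. They were then fixed with 4% formaldehyde for 30 min, permeabilized with 0.1% Triton X-100 for 30 min and blocked with 5% bovine serum. Staining used rabbit anti-VP1 with an Alexa-546 secondary and 1 μM Hoechst33342 for nuclei, followed by fluorescence microscopy imaging.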

EV-D68 VP1 expression [2] = test: Western blot assay of viral VP1 in RD cells; format: cell-based, Enterovirus D68; details: EV-D68-infected RD cells, MOI 0.01, 12 hpi
Method in brief: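 RD cells (8.0 × 10^4 per well) were seeded and infected after 24 h with EV-D68 at MOI 0.01, with gradient-diluted test compound or DMSO, for 1.5 h. Cells were lysed in RIPA at 12 hpi. Equal protein was run on 10% SDS-PAGE, transferred to PVDF and blocked with 5% skim milk. Blots were probed with anti-EV-D68 and tubulin antibodies, then HRP secondaries, with ECL detection.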

EV-D68 [3] = test: Plaque formation assay in RD cells; format: cell-based, Enterovirus D68; details: concentration of 1 μM
Method in brief: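 RD cells grown overnight received serially diluted virus stock plus test compound for 1.5 h. The supernatant was then removed and replaced with a 2× DMEM overlay containing 2% low-melting agarose.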

[4] = tested on: EV-D68 strain STL-2014-12; test: CPE reduction assay, EV-D68 STL-2014-12 in RD cells; format: cell-based, Enterovirus D68; details: for EC50: Enterovirus D, EVD68, RD, CPE assay, anti-EV-D68 activity; for anti-EV-D68 activity: running text on series 1 SAR
EV-D68 virions [5] = test: Thermoprotection assay; set-up: species or system Enterovirus D68; details: 12.5 μM, heated 2 min, TCID50
Method in brief: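 Virus (2 × 10^6 PFU/ml) was preincubated with test compound (12.5 μM) or DMSO for 30 min at 33 °C. It was then heated for 2 min at 37–59 °C and rapidly cooled to 4 °C. Residual titre was measured by TCID50 on RD cells: 10-fold virus dilutions, CPE scored after 72 h, Reed–Muench calculation.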

[6] = Liver microsome stability assay, rat; format: in vitro ADME; details: liver microsomes
Method in brief: (§1)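 Test compound (1 μM final) was incubated at 37 °C with rat, beagle dog or human liver microsomes (0.5 mg/mL protein) and 1 mM NADPH, with a parallel no-NADPH control. Aliquots were quenched at 0, 5, 15, 30 and 60 min in solution containing internal standard, centrifuged at 4 °C and analysed by LC-MS/MS. t1/2 and intrinsic clearance were derived from compound depletion.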

EV-D68 [7] = test: Time of drug addition assay; format: cell-based, Enterovirus D68; details: 2 μM, RD cells, 0.01 MOI, viral load by qRT-PCR
[8] = Pharmacokinetic study in SD rats; format: in vivo; details: male, rat, plasma, iv, 1 mg/kg
Method in brief: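 Male SD rats (6–9 or 6–8 weeks old, depending on compound; n = 3) received a single iv dose of 1 mg/kg. The vehicle was 5% DMSO/5% Solutol HS-15/90% water or 5% DMSO/95% HP-β-CD in water. Jugular blood was taken into heparin at 0.083, 0.25, 0.5, 1, 2, 4, 6 and 24 h. Plasma, obtained by centrifugation at about 4 °C, was assayed by LC-MS/MS.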

[9] = Liver microsome stability assay, human; format: in vitro ADME; details: liver microsomes
Method in brief: as §1

[10] = Liver microsome stability assay, dog; format: in vitro ADME; details: beagle, liver microsomes
Method in brief: as §1

various EV-D68 strains = test: CPE assay, various EV-D68 strains; format: cell-based; details: Enterovirus D, EVD68
Method in brief: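 RD cells (DMEM, 10% FBS, 37 °C, 5% CO2) were seeded at 1.5 × 10^4/well and grown for 24 h. They were infected with 100 TCID50 of strain STL-2014-12, US/KY/14-18953, US/MO/14-18947 or Fermon, plus test compound in 3-fold dilutions (0.01–200 μM) or DMSO, for 72 h at 37 °C. ATP was read by CellTiter-Glo luminescence and normalised to uninfected and infected controls. EC50 is the concentration giving a 50% ATP increase.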

EV-D68 virions [11] = test: Particle stability thermal release assay; set-up: species or system Enterovirus D68; details: 10 μg/mL, 1.5 μg purified EV-D68, SYTO9
Method in brief: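 Test compound (10 μg/mL) or DMSO was mixed with 1.5 μg EV-D68 and SYTO9 nucleic-acid dye, at 5% DMSO. The mixture was held at 33 °C for 15 min, then ramped from 25 to 99 °C. Fluorescence was recorded in triplicate at 1 °C steps, and melting temperature was taken from the negative first-derivative curve.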

Cl.Nc1ccc(-c2ccc3ncc(-c4noc(C(F)(F)F)n4)cc3c2)cc1 [19·HCl, 4-(3-(5-(Trifluoromethyl)-1,2,4-oxadiazol-3-yl)quinolin-6-yl)aniline Hydrochloride]
expression level of viral VP1 (EV-D68 VP1 expression [1]): significantly inhibited the expression level of viral VP1 in a dose-dependent manner | expression level of viral VP1 (EV-D68 VP1 expression [2]): significantly inhibited the expression level of viral VP1 in a dose-dependent manner | replication of EV-D68 virus particles (plaque formation) (EV-D68 [3]): significantly inhibited the replication of EV-D68 virus particles

CCCc1ccc(-c2ccc3ncc(C(=O)OCC)cc3c2)cc1 [Compound 10, Ethyl 6-(4-Propylphenyl)quinoline-3-carboxylate]
EC50 [4]: > 10 µM

CCOC(=O)c1cnc2ccc(-c3cccc(N)c3)cc2c1 [Compound 11, Ethyl 6-(3-Aminophenyl)quinoline-3-carboxylate]
EC50 [4]: > 10 µM

CCOC(=O)c1cnc2ccc(-c3cn[nH]c3)cc2c1 [Compound 17, Ethyl 6-(1H-Pyrazol-4-yl)quinoline-3-carboxylate]
anti-EV-D68 activity [4]: complete loss of activity

CCOC(=O)c1cnc2ccc(-c3ccc(C(N)=O)cc3)cc2c1 [Compound 18, Ethyl 6-(4-Carbamoylphenyl)quinoline-3-carboxylate]
anti-EV-D68 activity [4]: inactivation

Nc1ccc(-c2ccc3ncc(-c4noc(C(F)(F)F)n4)cc3c2)cc1 [Compound 19, 4-(3-(5-(Trifluoromethyl)-1,2,4-oxadiazol-3-yl)quinolin-6-yl)aniline]
thermal inactivation of virus at 55 °C (EV-D68 virions [5]): significantly reduce the thermal inactivation | virus activity at 57 °C (EV-D68 virions [5]): maintained certain virus activity | CLint scaled at 1 h, 1 µM [6]: 61.2 mL/min/kg | antiviral activity, drug added after 1 hpi (phases II and IV) (EV-D68 [7]): antiviral activity disappeared | antiviral activity, drug added at 0–1 h (phase I) and 0–14 h (phase III) (EV-D68 [7]): significant antiviral activity | clearance at 24 h [8]: 64 ± 13.1 mL/min/kg | CLint scaled at 1 h, 1 µM [9]: 10.8 mL/min/kg | CLint scaled at 1 h, 1 µM [10]: 116 mL/min/kg | increase in antiviral potency compared to compound 15 ([4]; EC50 ratio, STL-2014-12): ~10 fold | EC50 (various EV-D68 strains): 0.05 to 0.1 µM

CCc1nc(-c2cnc3ccc(-c4ccc(N)cc4)cc3c2)no1.Cl [Compound 21·HCl, 4-(3-(5-Ethyl-1,2,4-oxadiazol-3-yl)quinolin-6-yl)aniline Hydrochloride]
clearance at 24 h [8]: 106 ± 10 mL/min/kg | expression level of viral VP1 (EV-D68 VP1 expression [1]): significantly inhibited the expression level of viral VP1 in a dose-dependent manner | expression level of viral VP1 (EV-D68 VP1 expression [2]): significantly inhibited the expression level of viral VP1 in a dose-dependent manner | replication of EV-D68 virus particles (plaque formation) (EV-D68 [3]): significantly inhibited the replication of EV-D68 virus particles

Cc1cc(CCCOc2c(C)cc(-c3noc(C(F)(F)F)n3)cc2C)on1 [Pleconaril, pleconaril, reference compound]
thermal inactivation of virus at 55 °C (EV-D68 virions [5]): significantly reduce the thermal inactivation | antiviral activity, drug added after 1 hpi (phases II and IV) (EV-D68 [7]): same experimental results | antiviral activity, drug added at 0–1 h (phase I) and 0–14 h (phase III) (EV-D68 [7]): same experimental results | protection against viral particles (PaSTRy) (EV-D68 virions [11]): almost no protection
